Test results reported in ChEMBL document CHEMBL3860076, “New inhibitors of tyrosyl-DNA phosphodiesterase I (Tdp 1) combining 7-hydroxycoumarin and monoterpenoid moieties” (Bioorg Med Chem, 2016).

Columns and labels:
[1] = target: T1, Tyrosyl-DNA phosphodiesterase 1 (Homo sapiens, UniProt Q9NUW8)
[2] = target: T1, Tyrosyl-DNA phosphodiesterase 1; assay: Reversal of Tdp1-mediated drug resistance in human MCF7 cells assessed as camptothecin CC50 at 5 uM measured after 72 hrs by MTT assay (reference value: 1430 +/- 430 nM); type: cell-based
Procedure, shortened: (§1)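 MCF-7 cells, about 2000 per well, were pre-incubated for 24 h at 37 °C in IMDM (5% CO₂). They were then given graded camptothecin concentrations together with a fixed 5 μM coumarin. After 72 h, viable cells were measured by MTT. Camptothecin CC50 was estimated with and without the coumarin.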

[3] = Cytotoxicity against human RPMI8226 cells expressing low levels of Tdp1 assessed as reduction in cell viability up to 100 uM measured after 72 hrs by MTT assay; type: toxicity, cell-based; settings: rpmi-8226, 72 h
Procedure, shortened: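 RPMI 8226 human myeloma cells were seeded at about 2000 per well and treated with the coumarins. They were incubated at 37 °C in RPMI 1640 medium (5% CO₂). Viability was measured by MTT.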

[4] = Cytotoxicity against human MCF7 cells expressing Tdp1 assessed as reduction in cell viability up to 100 uM measured after 72 hrs by MTT assay; type: toxicity, cell-based; settings: mcf7, 72 h
Procedure, shortened: (§2)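 MCF-7 mammary adenocarcinoma cells, about 2000 per well, were pre-incubated for 24 h at 37 °C in IMDM (5% CO₂). They were then exposed to the coumarins over a dose series up to 100 μM. After 72 h, live cells were quantified by colorimetric MTT test. CC50 was read from the dose-response curve.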

[5] = target: T1, Tyrosyl-DNA phosphodiesterase 1; assay: Reversal of Tdp1-mediated drug resistance in human MCF7 cells assessed as fold reduction in camptothecin CC50 at 5 uM measured after 72 hrs by MTT assay relative to camptothecin alone; type: cell-based
Procedure, shortened: as §1

[6] = Cytotoxicity against human MCF7 cells expressing Tdp1 assessed as reduction in cell viability measured after 72 hrs by MTT assay; type: toxicity, cell-based; settings: for Activity: mcf7, 72 h
Procedure, shortened: as §2

T1 sequence (Q9NUW8 whole entry): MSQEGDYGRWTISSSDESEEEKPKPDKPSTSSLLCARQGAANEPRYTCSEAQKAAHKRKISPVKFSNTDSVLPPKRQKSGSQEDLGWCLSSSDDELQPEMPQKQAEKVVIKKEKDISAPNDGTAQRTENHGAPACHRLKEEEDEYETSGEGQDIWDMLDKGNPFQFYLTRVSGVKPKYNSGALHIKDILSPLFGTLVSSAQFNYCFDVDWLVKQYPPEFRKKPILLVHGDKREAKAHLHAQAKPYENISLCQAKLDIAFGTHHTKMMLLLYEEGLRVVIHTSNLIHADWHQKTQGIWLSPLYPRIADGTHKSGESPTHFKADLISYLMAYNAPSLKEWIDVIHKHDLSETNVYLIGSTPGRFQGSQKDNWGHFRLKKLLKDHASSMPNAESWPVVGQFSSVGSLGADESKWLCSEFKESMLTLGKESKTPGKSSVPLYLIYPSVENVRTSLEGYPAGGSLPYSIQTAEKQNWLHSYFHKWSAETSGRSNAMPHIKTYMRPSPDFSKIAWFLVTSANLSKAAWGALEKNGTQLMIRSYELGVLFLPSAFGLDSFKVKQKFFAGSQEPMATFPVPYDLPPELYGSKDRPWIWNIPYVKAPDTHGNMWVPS

| Structure (SMILES) | IC50 [1] | CC50 [2] | Activity [3] | Activity [4] | fold change (FC) [5] | CC50 at 72 h ([6]; MCF7 cells expressing Tdp1) | Activity [6] |
| --- | --- | --- | --- | --- | --- | --- | --- |
| COc1cc(COc2ccc3c4c(c(=O)oc3c2)CCC4)cc(OC)c1OC | > 10000 nM | – | – | – | – | – | – |
| CC1(C)[C@@H]2CC=C(COc3ccc4c5c(c(=O)oc4c3)CCCC5)[C@H]1C2 | 1200 nM | 410 nM | Non-Toxic | Non-Toxic | – | – | – |
| CC1(C)[C@@H]2CC=C(COc3ccc4c5c(c(=O)oc4c3)CCC5)[C@H]1C2 | 675 nM | 180 nM | Non-Toxic | – | 8 | > 100000 nM | – |
| COc1cccc(COc2ccc3c(C)cc(=O)oc3c2)c1 | > 10000 nM | – | – | – | – | – | – |
| CC1(C)[C@H]2CC=C(COc3ccc4c5c(c(=O)oc4c3)CCCC5)[C@@H]1C2 | 1230 nM | – | – | Non-Toxic | – | – | – |
| COc1cc(COc2ccc3c4c(c(=O)oc3c2)CCCC4)cc(OC)c1OC | > 10000 nM | – | – | – | – | – | – |
| COc1cccc(COc2ccc3c4c(c(=O)oc3c2)CCCC4)c1 | 4930 nM | – | – | – | – | – | – |
| CC1(C)[C@H]2CC=C(CCOc3ccc4c5c(c(=O)oc4c3)CCCC5)[C@@H]1C2 | 1450 nM | 2300 nM | – | – | – | – | Dose-dependent effect |
| CC1(C)[C@H]2CC=C(COc3ccc4c5c(c(=O)oc4c3)CCC5)[C@@H]1C2 | 1370 nM | 330 nM | – | Non-Toxic | – | – | – |
| Cc1cc(=O)oc2cc(OCC3=CC[C@@H]4C[C@H]3C4(C)C)ccc12 | 4310 nM | 320 nM | Non-Toxic | – | – | – | Toxic |
| COc1cc(COc2ccc3c(C)cc(=O)oc3c2)cc(OC)c1OC | > 10000 nM | – | – | – | – | – | – |
| Cc1cc(=O)oc2cc(OCC3=CC[C@H]4C[C@@H]3C4(C)C)ccc12 | 1560 nM | 340 nM | Non-Toxic | – | – | – | Toxic |
| CC1(C)[C@H]2CC=C(CCOc3ccc4c5c(c(=O)oc4c3)CCC5)[C@@H]1C2 | 1090 nM | – | – | – | – | – | Dose-dependent effect |
